This is an account of results in PubChem BioAssay.

A short description of assay [1]: hit retest on RPL19A-GFP reporter strain – cell-based, S. cerevisiae, flow cytometry, cherry picks, mother/daughter gates, confirmation (AID 2270;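 active means GFP response below 50% of the DMSO control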). The conditions noted are these: 3 h, at 10 µM, stronger effect = lower value, 100 = same GFP as DMSO wells. On the technique in general: Flow cytometry measures light scatter and fluorescence of single cells or particles in a stream.

The nature of assay [2]: yeast TOR pathway reporter LAP4-GFP change – cell-based, cherry picks, flow cytometry, mother/daughter gates, confirmation (AID 2271;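 active means GFP response above 150% of the DMSO control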;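 further: ratio of sample to DMSO plate mean so 100% equals DMSO level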). The conditions noted are these: S. cerevisiae LAP4-GFP strain, 3 h, at 10 µM, stronger effect = higher value, 100 means same as DMSO control. In outline:
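System – GFP-fusion yeast strain · Amount – 0.2 OD600 cells · Buffer or medium – SC growth medium · Dosing – single test-compound dose, 10 µM final · Schedule – 3 h treatment at 30 °C with rotation · Detection – GFP by flow cytometry · Read-out – per-gate (all, mother, daughter) GFP response vs DMSO · Benchmarks – positive rapamycin (400 ng/mL), negative DMSO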

Assay [3] can be described thus: TOR pathway reporter MEP2-GFP, retest of hits – S. cerevisiae, flow cytometry GFP, cherry picks, confirmation (AID 2272;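 active means GFP response above 150% of the DMSO control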;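 further: ratio of well signal to plate DMSO mean so 100% equals DMSO level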). The settings on record: S. cerevisiae MEP2-GFP strain, 3 h, at 10 µM, stronger effect = higher value.
A short description of assay [4]: yeast AGP1-GFP fluorescence change, single-dose – cell-based, flow cytometry, S. cerevisiae, cherry picks, confirmation (AID 2273).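 Further: median GFP channel fluorescence over the whole cell population gate.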 The conditions noted are these: S. cerevisiae AGP1-GFP strain, 3 h, at 10 µM.
A short description of assay [5]: TOR pathway CIT2 reporter hit retest – S. cerevisiae, GFP fusion, cherry picks, mother/daughter gates, confirmation (AID 2274). The conditions noted are these: S. cerevisiae CIT2-GFP strain, flow cytometry, 3 h, at 10 µM, stronger effect = higher value.
Where [6] appears, read: measured here: daughter cell gate.
Where [7] appears, read: measured here: mother cell gate.
The mark [8] stands for this setting: measured here: daughter cell gate response.
[9] abbreviates: measured here: mother cell gate response.

The structures appear in SMILES notation. The source made the active and inactive calls.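 How the source made its calls, unless noted: active means GFP response above 150% of the DMSO level; inconclusive means fewer than 70 events counted for a yeast strain; inactive means the rest.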

As to `Cc1ccc(S(=O)(=O)c2ncccc2N)cc1`, the GFP response vs DMSO in assay [1] was 99.4% (inactive); in assay [1] (setting [6]), 99.4%; in assay [1] (setting [7]), 99%; in assay [3], 100% (inactive). For the same compound, the GFP response relative to DMSO is 101% (inactive) in assay [2], 101% in assay [2] (setting [8]) and 98.3% in assay [2] (setting [9]). In addition, the GFP response, % of DMSO is 102% (inactive) in assay [4], 101% (inactive) in assay [5], 101% in assay [5] (setting [6]) and 99.7% in assay [5] (setting [7]).
Take `Cc1ccc(C(=O)/C=C/C(=O)c2ccc(C)cc2)cc1`: the GFP response vs DMSO is 103% (inactive) in assay [1], 104% in assay [1] (setting [6]), 97.7% in assay [1] (setting [7]) and 101% (inactive) in assay [3]. Moreover, the GFP response relative to DMSO in assay [2] is 195% (active); in assay [2] (setting [8]) it was 190%; in assay [2] (setting [9]), 201%. The GFP response, % of DMSO in assay [4] is 111% (inactive); in assay [5], 95.9% (inactive); in assay [5] (setting [6]), 100%; in assay [5] (setting [7]) it was 84.8%.
Take `Cc1ccc(C2=NN(S(C)(=O)=O)C(c3ccc4c(c3)OCO4)C2)cc1` (centres undefined): the GFP response vs DMSO in assay [1] was 101% (inactive); in assay [1] (setting [6]), 99.6%; in assay [1] (setting [7]), 102%; in assay [3] it was 141% (inactive). The figures for the GFP response relative to DMSO in assay [2], in assay [2] (setting [8]) and in assay [2] (setting [9]) were 116% (inactive), 115% and 115%, respectively. Further, the GFP response, % of DMSO is 103% (inactive) in assay [4], 129% (inactive) in assay [5], 130% in assay [5] (setting [6]) and 119% in assay [5] (setting [7]).
Take `COc1cc(NC(=O)C(C)C)ccc1NC(=O)c1cc2ccccc2o1`: the GFP response vs DMSO was 102% (inactive) in assay [1], 99.8% in assay [1] (setting [6]), 103% in assay [1] (setting [7]) and 102% (inactive) in assay [3]. The GFP response relative to DMSO in assay [2] was 92.6% (inactive); in assay [2] (setting [8]), 92.5%; in assay [2] (setting [9]), 94.2%. The GFP response, % of DMSO in assay [4] was 97.8% (inactive); in assay [5], 103% (inactive); in assay [5] (setting [6]), 101%; in assay [5] (setting [7]), 104%.
With `CCOc1ccc(Nc2ccc(C(=O)O)cc2[N+](=O)[O-])cc1`, the GFP response vs DMSO was 102% (inactive) in assay [1], 98.4% in assay [1] (setting [6]), 104% in assay [1] (setting [7]) and 101% (inactive) in assay [3]. For the same compound, the GFP response relative to DMSO in assay [2] was 101% (inactive); in assay [2] (setting [8]), 99.1%; in assay [2] (setting [9]) it was 100%. In addition, the GFP response, % of DMSO is 97.8% (inactive) in assay [4], 98.8% (inactive) in assay [5], 95.6% in assay [5] (setting [6]) and 96.8% in assay [5] (setting [7]).
Consider `O=C1/C(=C/c2ccccn2)COc2ccccc21`, for which the GFP response vs DMSO in assay [1] was 94.2% (inactive); in assay [1] (setting [6]), 96.4%; in assay [1] (setting [7]), 91.2%; in assay [3], 110% (inactive). Further, the GFP response relative to DMSO in assay [2] was 135% (inactive); in assay [2] (setting [8]) it was 130%; in assay [2] (setting [9]) it was 134%. Also, the GFP response, % of DMSO in assay [4] was 95.5% (inactive); in assay [5], 94.4% (inactive); in assay [5] (setting [6]), 99.3%; in assay [5] (setting [7]), 88.2%.
Take `Cc1ccc(N2C(=O)c3ccccc3NC2c2ccccc2O)cc1` (centres undefined): the GFP response vs DMSO is 97.2% (inactive) in assay [1], 98.1% in assay [1] (setting [6]), 98.4% in assay [1] (setting [7]) and 109% (inactive) in assay [3]. Further, the GFP response relative to DMSO is 97.9% (inactive) in assay [2], 96% in assay [2] (setting [8]) and 96.1% in assay [2] (setting [9]). For the same compound, the GFP response, % of DMSO in assay [4] is 96.6% (inactive); in assay [5], 103% (inactive); in assay [5] (setting [6]), 105%; in assay [5] (setting [7]) it was 103%.
Turning to `CC1CN(c2nc3ccccn3c(=O)c2/C=C(\C#N)C(N)=O)CC(C)O1` (centres undefined), the GFP response vs DMSO in assay [1] is 97.8% (inactive); in assay [1] (setting [6]) it was 97.3%; in assay [1] (setting [7]) it was 95.8%; in assay [3], 106% (inactive). In addition, the GFP response relative to DMSO was 96.5% (inactive) in assay [2], 99% in assay [2] (setting [8]) and 95.4% in assay [2] (setting [9]). Moreover, the GFP response, % of DMSO in assay [4] is 99.5% (inactive); in assay [5], 101% (inactive); in assay [5] (setting [6]) it was 99.3%; in assay [5] (setting [7]), 103%.
`Cc1noc(/C=C/c2cccnc2)c1[N+](=O)[O-]`: the GFP response vs DMSO is 105% (inactive) in assay [1], 104% in assay [1] (setting [6]), 103% in assay [1] (setting [7]) and 104% (inactive) in assay [3]. For the same compound, the GFP response relative to DMSO is 120% (inactive) in assay [2], 117% in assay [2] (setting [8]) and 124% in assay [2] (setting [9]). Besides, the GFP response, % of DMSO was 92.4% (inactive) in assay [4], 92.6% (inactive) in assay [5], 94.8% in assay [5] (setting [6]) and 89.1% in assay [5] (setting [7]).
